The values below come from publication PMC11134322 (RSC Advances, 2024).

Format in all cases: cell-based
For data set [1], the system named is LPS-induced NO release in RAW264.7 cells. Description: Inhibition of LPS-induced NO release, Griess reagent test. The following applies: Mus musculus, RAW264.7, 24 h, read-out: IC50 NO. An outline of the steps: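 Log-phase RAW264.7 cells were seeded at 4 × 10^5 cells per mL in 96-well plates and grown 24 h. They were pretreated with test compound or indomethacin for 30 min, then stimulated with LPS (0.5 mg L−1) for 24 h more. NO in the supernatant was measured by Griess method and quantified against an NaNO2 standard curve. IC50 came from dose–response experiments.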

Another data set concerns RAW264.7 cells. Description: Cytotoxicity, CCK-8 assay. The following applies: RAW264.7 cells, 24, 48 and 72 h; DEX 27.964 μM, 13b 12.326 μM, 13d 23.684 μM.
The subject of data set [2] is LPS-induced IL-6 release in RAW264.7 cells. As to the kind of experiment: Inhibition of LPS-induced IL-6 production, ELISA. The following applies: Mus musculus, RAW264.7, 24 h, read-out: IC50 IL-6. The gist of the method:
(§1)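 Log-phase RAW264.7 cells, 4 × 10^5 cells per mL, were grown 24 h before dosing. They received test compound or indomethacin for 30 min, then LPS (0.5 mg L−1) for a further 24 h. IL-6 or TNF-α in the culture medium was measured by commercial ELISA, reading absorbance at 450 nm against a standard curve. IC50 came from dose–response experiments.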

In data set [3] the test system is LPS-induced TNF-α release in RAW264.7 cells. Description: Inhibition of LPS-induced TNF-α production, ELISA. The note with it: Mus musculus, RAW264.7, 24 h, read-out: IC50 TNF-α. An outline of the steps:
as §1

Structures are written as SMILES.

Regarding `C[C@@H]1C[C@H]2[C@@H]3CCC4=CC(=O)C=C[C@]4(C)[C@@]3(F)[C@@H](O)C[C@]2(C)[C@@]1(O)C(=O)CO` [DEX, dexamethasone], the values for the IC50 in data set [1], in data set [2] and in data set [3] were 21.2 ± 0.517 µM, 0.247 ± 0.073 µM and 27.8 ± 0.643 µM, respectively. Moreover, the “cytotoxicity: cell activity / proliferation versus control (in words)” value in the data set on RAW264.7 cells is reported as “no discernible change in cell activity”.
